FXIIa inh 1536: human FXIIa protease inhibitors, primary screen, biochemical, 1536-well. Coagulation factor XII (Homo sapiens), P00748. purified FXIIa, Boc-QGR-AMC fluorogenic substrate, 2 h. inhibition, % at 5 µM. 220,000 tested, 0.3% active. AID 800, 2007; in the data active means inhibition above about 40%;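 further: 0% = enzyme with no compound and 100% = blank without enzyme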
Target sequence (P00748 20-372 limits assumed): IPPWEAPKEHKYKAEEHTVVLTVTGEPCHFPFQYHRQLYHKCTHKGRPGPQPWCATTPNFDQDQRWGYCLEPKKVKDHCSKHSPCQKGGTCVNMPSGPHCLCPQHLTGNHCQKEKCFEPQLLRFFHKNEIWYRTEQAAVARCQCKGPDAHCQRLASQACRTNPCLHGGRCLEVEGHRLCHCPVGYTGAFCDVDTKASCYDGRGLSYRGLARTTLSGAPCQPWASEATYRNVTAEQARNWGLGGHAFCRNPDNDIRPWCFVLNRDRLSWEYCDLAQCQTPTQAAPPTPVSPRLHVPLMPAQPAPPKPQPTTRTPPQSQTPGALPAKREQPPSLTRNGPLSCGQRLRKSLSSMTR
Target sequence (P00748 373-615 limits assumed): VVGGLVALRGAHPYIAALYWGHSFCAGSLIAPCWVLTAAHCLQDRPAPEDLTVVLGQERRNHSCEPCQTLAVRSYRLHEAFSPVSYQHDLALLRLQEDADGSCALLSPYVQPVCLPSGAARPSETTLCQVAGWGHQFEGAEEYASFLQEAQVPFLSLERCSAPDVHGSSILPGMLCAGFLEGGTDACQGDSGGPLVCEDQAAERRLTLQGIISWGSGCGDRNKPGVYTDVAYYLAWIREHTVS
KLK5 inh: human KLK5 protease inhibitors, primary screen, biochemical, 1536-well; Kallikrein-5 (Homo sapiens), Q9Y337; recombinant hK5, fluorogenic AMC substrate cleavage; inhibition, % at 5 µM; 210,000 tested, 0.59% active; AID 873, 2007;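 active means inhibition of 40% or more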;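 further: 0% = enzyme controls without compound and 100% = no-enzyme blanks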
FXIa inh: human FXIa protease inhibitors, primary screen, biochemical, 1536-well; Coagulation factor XI (Homo sapiens), P03951; purified FXIa, Boc-Glu-Ala-Arg-AMC fluorogenic substrate; 220,000 tested, 0.14% active; inhibition, % at 5 µM;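 active means inhibition of at least 40%; inactive means inhibition below 40%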;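 further: fluorescence of freed AMC excited at 355 nm; 0% = enzyme without compound and 100% = no enzyme blank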
Wee1 stabilizer: Wee1 degradation inhibitors, primary screen, cell-based, HeLa, Wee1K328M-luciferase, luminescence. reporter increase, % at 5 µM. AID 1321, 2008. 220,000 tested, 1.2% active. HeLa Luc-Wee1K328M stability; 100% = proteasome inhibitor MG132 effect;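 active means activation above the mean of all tested compounds plus 3 SD, set per screening run, cut at about 8.8% in these data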;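 further: cells exposed to compound for 20 h before luminescence read; 0% = DMSO alone and 100% = MG132 at 30 µM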
Platelet DG rel: inhibitors of platelet dense granule secretion, primary screen, cell-based, MLPCN, human platelets. human platelet-rich plasma, SFLLRN dense granule ATP release, luminescence. inhibition, %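 (compounds screened at 7.5 µM in platelet-rich plasma)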. 300,000 tested, 0.22% active. AID 1663, 2009;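 active means mean replicate score, as percent of positive control, at or above 50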
Thrombin inh: human alpha-thrombin inhibitors, primary screen, counter-screen for coagulation protease inhibitor project, biochemical, 1536-well, fluorogenic AMC substrate. AID 1046, 2008. inhibition, % at 5 µM. Boc-VPR-AMC fluorogenic substrate cleavage. Prothrombin (Homo sapiens), P00734. 220,000 tested, 0.26% active;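 active means inhibition at or above 40%; inactive means inhibition below 40%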;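 further: 0% = enzyme with no compound and 100% = wells without enzyme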
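System: Human alpha-thrombin protein | Medium: pH 7.5 Tris (50 mM) with NaCl 150 mM, Tween 20 0.05% | Times: Enzyme reaction carried out at room temperature | Detection: AMC fluorescence, 355/460 nm | Evaluation: Percent inhibition scaled between no-compound controls and no-enzyme blanks | Benchmarks: Enzyme without compound as high, wells lacking enzyme as low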
An asterisk follows results filed as active; x = no result shown. In the library only some 1.8% were active in any assay of this set; here they are far more common.

SMILES | FXIIa inh 1536 | KLK5 inh | FXIa inh | Wee1 stabilizer | Platelet DG rel | Thrombin inh
COc1ccc(CN(CC(=O)NCc2ccco2)C(=O)CCC(=O)Nc2ccccn2)cc1 | 10 | -13 | 2 | 8 | 5 | 1
c1csc(-c2noc(CN3CCN4CCCC4C3)n2)c1 (stereo not drawn) | 6 | x | 4 | -1 | 0 | 0
COC(=O)c1ccc(NC(=O)C2CCN(S(C)(=O)=O)CC2)cc1 | 16 | -13 | 6 | 11* | -5 | 1
CCCCCCCC(O)CC(CC1CCCCC1)C(=O)NN (stereo not drawn) | 27 | -15 | 23 | -1 | -10 | 3
COc1nc(N/N=C/c2cc3c(cc2Br)OCO3)nc(N2CCOCC2)n1 | 10 | 1 | -4 | -2 | 4 | -5
CC(C)c1ccc(N(CC(=O)N/N=C/c2ccc(OC3CSC3)cc2)S(=O)(=O)c2ccccc2)cc1 | -4 | 22 | -11 | 4 | -10 | 59*
COc1ccc(NC(=O)CCN2C(=O)c3cccc([N+](=O)[O-])c3C2=O)cc1 | x | x | x | x | 11 | x
Nc1nc(F)nc2c1ncn2[C@@H]1O[C@H](CO)[C@@H](O)[C@H]1O | x | x | x | x | 77* | x
COC(=O)c1ccccc1NC(=O)Nc1cc(C)ccn1 | 41* | 23 | 31 | 0 | 11 | 32
COCCCN(C(=O)c1cc(-c2ccco2)nc2ccccc12)c1c(N)n(Cc2ccccc2)c(=O)[nH]c1=O | x | x | x | x | -14 | x
COc1cccc(OCc2cc(C(=O)N3CCN(C)C(c4ccccc4)C3)no2)c1 (stereo not drawn) | x | x | x | x | -14 | x
C/C(N)=C(/C#N)C(=O)CSc1nc(-c2ccccc2)c(-c2ccccc2)o1 | x | x | x | x | -8 | x
N#Cc1cnn(-c2ccc(F)cc2)c1N | -2 | -8 | -2 | -1 | 9 | -6
CS(=O)(=O)N(Cc1ccco1)CC(O)Cn1c2ccccc2c2ccccc21 (stereo not drawn) | 2 | 44* | 13 | -2 | 2 | 38
CCOc1ncccc1C(=O)Nc1nc(SC)ns1 | 2 | -2 | -4 | 0 | -18 | -3
Cn1ncc(Cl)c1C(=O)N/N=C/c1cccc(OC2CSC2)c1 | 21 | -2 | 2 | 3 | -5 | 13
Cc1ccc(Cl)c(OCC(=O)Nc2ccccc2C(=O)NC2CC2)c1 | x | x | x | x | 53* | x
Cc1nnc(SCCn2c(N3CCC(Cc4ccccc4)CC3)nc3c2c(=O)[nH]c(=O)n3C)s1 | 3 | -7 | -4 | -2 | -3 | -8
Cc1ccc(Cn2c(O)c(N=NC(=S)Nc3ccccc3F)c3cc(S(=O)(=O)N4CCOCC4)ccc32)cc1 | 37 | 95* | 50* | 2 | 13 | 2
O=C(NCCc1ccccc1)c1cc(=O)c2ccccc2o1 | 52* | 47* | 24 | -1 | 2 | 17
Cc1ccc(NC(=O)CCCn2nc(C)c3c(C)n(-c4ccccc4)nc3c2=O)c(Cl)c1 | x | x | x | x | -5 | x
CCOc1ccc(OCCC(=O)OCC(=O)Nc2ccc(Cl)cn2)cc1 | x | x | x | x | -2 | x
COC(=O)c1cc(Br)ccc1NC(=O)CCNC(=O)c1ccco1 | x | x | x | x | -1 | x
CCCCCCCc1c(O)nc(SCCN(C)C)[nH]c1=O | 33 | 21 | 69* | -2 | 7 | 7
Cc1cc(N/N=C/c2ccc(O)cc2)nc(NS(=O)(=O)c2ccccc2)n1 | 6 | 47* | 10 | 5 | 11 | 35
SMILES | FXIIa inh 1536 | KLK5 inh | FXIa inh | Wee1 stabilizer | Platelet DG rel | Thrombin inh
CCOC(=O)c1c(NC(=O)CC)sc2c1CCN(Cc1ccccc1)C2 | x | x | x | x | 3 | x
CCCCN(C)C(=O)c1cc2cc3cc(OC)ccc3nc2o1 | -6 | 1 | -2 | 10* | -1 | -4
CCc1ccc(/C=N/NC(=O)c2nnn(-c3nonc3N)c2CN2CCOCC2)cc1 | x | x | x | x | 50* | x
COc1ccc(-n2c(C)cc(-c3cn4cccc(C)c4n3)c2C)cc1 | 3 | -12 | -4 | 8.8* | 28 | 1
CCCc1cc(C(=O)N2CCCC(N3CCN(c4ccccc4C)CC3)C2)n(C)n1 (stereo not drawn) | x | x | x | x | -3 | x
CCc1ccccc1NC(=S)N=Nc1c(O)n(C)c2ccc(S(=O)(=O)N3CCOCC3)cc12 | 14 | -24 | 9 | 2 | 35 | 12
Cc1occc1C(=O)N/N=C/c1ccc2c(c1)OCO2 | 7 | -3 | -2 | 7 | 126* | -4
COc1ccc2nc(NC(=O)C3COc4ccccc4O3)sc2c1 (stereo not drawn) | 11 | -8 | 0 | 0 | -15 | -6
CN(NS(=O)(=O)c1ccc(Cl)cc1)c1nc(C(F)(F)F)nc2ccccc12 | 8 | 4 | -1 | 3 | 4 | -7
COc1ccc(C(=O)COC(=O)c2ccc(N(C)C)cc2)cc1 | 2 | -6 | -4 | -2 | -2 | -6
O=C1c2ccccc2-c2nnc(-c3ccccc3)cc21 | 15 | -7 | 6 | 0 | 24 | 0
CCc1cccc(NC(=O)Cc2ccc([N+](=O)[O-])cc2)c1 | 23 | 52* | 41* | 4 | 1 | 29
COc1ccc(CSc2nc(C)cc(C)c2S(C)(=O)=O)cc1 | 28 | 34 | 41* | -1 | 5 | 9
CCOC(=O)CSc1ccc(C(=O)Nc2ccc(Cl)cc2)cn1 | 5 | -6 | -6 | 1 | -1 | -6
CC(Cc1cccnc1)NC(=O)c1cc(COc2ccc(F)cc2Cl)on1 (stereo not drawn) | x | x | x | x | 4 | x
CCCCN(C(=O)NC(=O)Nc1ccccc1C)S(C)(=O)=O | 18 | -6 | 4 | 29* | -1 | 0
C/C=C/c1ccc(OCC(=O)Nc2cc(S(=O)(=O)N3CCOCC3)ccc2N2CCCC2)c(OC)c1 | x | x | x | x | 0 | x
Cc1cc(-c2ccccc2)c(C#N)c(SCC(N)=O)n1 | 23 | -1 | 4 | 9.7* | -1 | -4
Cc1cc(-c2cn3ccccc3n2)c(C)n1-c1ccccc1 | 7 | 0 | 4 | -2 | 9 | -4
Cc1nc2c3cc(F)ccc3n(CCN3CCCCC3)c2s1 | 3 | x | -3 | 9.7* | 0 | -6
CN(C)c1nc(C(=O)O)nc(N2CCOCC2)n1 | 2 | -3 | -3 | -1 | 2 | -7
O=C(c1ccco1)N1N=C2CCCCCC2C1(O)C(F)(F)F (stereo not drawn) | 6 | 3 | -2 | 11* | -1 | 2
CCN(CC)S(=O)(=O)c1ccc2c(c1)nc(CCC(=O)Nc1ccc3c(c1)OCO3)n2CC | 25 | -1 | 18 | -3 | 2 | 8
Cc1ccc(S(=O)(=O)NC(CC(C)C)C(=O)NCc2ccco2)cc1 (stereo not drawn) | 6 | 45* | 3 | 2 | -3 | 6
